Screening results: PubChem BioAssay, Sanford-Burnham Center for Chemical Genomics
An excerpt weighted towards active compounds, which were near 1.5% of everything screened.
EBI2 block: EBI2 (human) antagonism; P32249; EBI2 beta-arrestin recruitment, luminescence, 7a,25-OHC stimulated; inhibition, % at 5 µM; hit rate 0.81% among 360,000; in the data active = inhibition above about 38%;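 also: enzyme fragment complementation signal reports receptor beta-arrestin coupling in cells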
CXCR6 block: inhibitors of human CXCR6 receptor | inhibition, % at 20 µM | AID 602244 | hit rate 0.36% among 360,000 | CHO-K1 PathHunter CXCR6 beta-arrestin, luminescence | O00574; in the data active = inhibition above about 34%, passing the limit was not always enough;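 also: antagonist mode with CXCL16 agonist at 10 nM final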
CCR6 antagonist: antagonists of human CCR6 receptor; CHO-K1 CCR6 PathHunter beta-arrestin, luminescence, CCL20-stimulated; inhibition, % at 20 µM; hit rate 0.49% among 340,000; AID 493098;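 active = compounds whose inhibition of the agonist-driven luminescence signal at 20 µM reaches about 50%, limit read from the data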;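 also: cells stimulated with CCL20 at 14 nM final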
Target sequence (P51684 whole entry, looked up): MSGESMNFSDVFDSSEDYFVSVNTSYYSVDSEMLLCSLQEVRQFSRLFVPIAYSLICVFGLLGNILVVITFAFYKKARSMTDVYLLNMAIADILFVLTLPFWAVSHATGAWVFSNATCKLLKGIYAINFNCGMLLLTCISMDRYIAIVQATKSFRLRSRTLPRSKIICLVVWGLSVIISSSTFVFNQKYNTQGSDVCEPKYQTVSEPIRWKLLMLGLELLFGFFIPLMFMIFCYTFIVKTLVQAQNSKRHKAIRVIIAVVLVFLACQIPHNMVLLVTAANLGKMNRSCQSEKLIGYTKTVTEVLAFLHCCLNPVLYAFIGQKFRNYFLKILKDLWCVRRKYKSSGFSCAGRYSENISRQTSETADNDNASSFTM
APJ antagonist: antagonists of human APJ apelin receptor. CHO-K1 APJ beta-arrestin complementation, luminescence. inhibition, % at 20 µM. hit rate 0.32% among 330,000. AID 2521;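 active = inhibition above about 40% at 20 µM, limit read from the data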;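 also: cells challenged with 10 nM apelin-13 agonist together with compound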
APJ agonist: agonists of human APJ apelin receptor | P35414 | AID 2520 | CHO-K1 APJ PathHunter beta-arrestin, luminescence; 0% DMSO wells, 100% apelin | activation, % at 20 µM | hit rate 0.11% among 330,000;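 active = activation more than six SD over the plate average, tested at 20 µM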
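Test system: CHO-K1 APJ beta-arrestin complementation cell line. Amount: cell density 1000 per well. Controls: DMSO negative, 10 nM Apelin-13 positive. Signal: luminescent beta-gal fragment complementation, chemiluminescent substrate. Read-out basis: agonist-driven arrestin binding to APJ. Timing: compound stimulation 90 min at 25 °C, detection 60 min.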
Hits are given with their value.

What do the screens show for `COc1ccc(C(=O)C2CCN(C(=S)NCCc3ccccc3)CC2)cc1`?
EBI2 block: inactive; CXCR6 block: inactive; CCR6 antagonist: inactive; APJ antagonist: inactive; APJ agonist: inactive

What do the screens show for `CCOC(=O)[C@]12CCCC=C1N(Cc1ccccc1)C(=O)[C@H](CC(=O)N1CCN(C(=O)C3CC3)CC1)C2`?
EBI2 block: inactive

Results for Cc1[nH]n(-c2ccccc2)c(=O)c1/C=N/N1C(=O)c2cccc3cccc(c23)C1=O ?
EBI2 block: inactive; CXCR6 block: 52; CCR6 antagonist: 74; APJ antagonist: inactive; APJ agonist: inactive

How did CC(=O)Nc1cc2c3c(cccc3c1)-c1ccccc1-2 do in these assays?
EBI2 block: inactive; CXCR6 block: inactive; CCR6 antagonist: inactive

What do the screens show for `O=C(CCCN1C(=O)/C(=C/c2ccccc2Cl)SC1=S)NNC(=O)c1ccc(Cl)cc1`?
EBI2 block: 60; CXCR6 block: inactive; CCR6 antagonist: inactive; APJ antagonist: inactive; APJ agonist: inactive

Results for Oc1cccc2ccc(/C=C/c3ccccc3Br)nc12 ?
EBI2 block: inactive; CXCR6 block: inactive; CCR6 antagonist: 62.2; APJ antagonist: inactive; APJ agonist: inactive

How did CN(C)c1ccc(-c2ccc([C@H]3[C@@H]4C=CCC[C@@]4(C)C(=O)N3Cc3ccccc3)c(F)c2)cc1 do in these assays?
EBI2 block: inactive; CXCR6 block: inactive; CCR6 antagonist: inactive; APJ antagonist: inactive; APJ agonist: inactive

How did S=C(NCc1ccccn1)NN=Cc1ccccn1 do in these assays?
EBI2 block: inactive; CXCR6 block: inactive; CCR6 antagonist: 61

How did C[C@H]1CN([C@@H](C)CO)C(=O)CCCn2cc(nn2)CO[C@@H]1CN(C)C(=O)Nc1ccc(N2CCN(C)CC2)cc1 do in these assays?
EBI2 block: inactive; CXCR6 block: inactive

What do the screens show for `O=C(c1nnsc1S(=O)c1ccc(Cl)cc1)N1CCOCC1` (stereo unspecified)?
EBI2 block: inactive; CXCR6 block: 67; CCR6 antagonist: 74; APJ antagonist: inactive; APJ agonist: inactive

What do the screens show for `COC(=O)C1=NN(C(=O)c2cccc(Br)c2)C(O)(c2ccc(Cl)cc2)C1` (stereo unspecified)?
EBI2 block: inactive; CXCR6 block: 45; APJ antagonist: inactive; APJ agonist: inactive

What do the screens show for `Cc1ccccc1C(=O)Nc1cccc(C(=O)N/N=C/c2cc(Cl)cc([N+](=O)[O-])c2O)c1`?
EBI2 block: inactive; CXCR6 block: inactive; CCR6 antagonist: 71; APJ antagonist: inactive; APJ agonist: inactive

What do the screens show for `COc1ccc([C@H]2CC(=O)C=C(c3cc(F)ccc3OC)C2)cc1`?
EBI2 block: inactive; CXCR6 block: inactive; CCR6 antagonist: inactive; APJ antagonist: inactive; APJ agonist: inactive

What do the screens show for `O=C1/C(=C\c2ccc(O)cc2)SC(=S)N1Cc1ccccc1`?
EBI2 block: inactive; CXCR6 block: inactive; CCR6 antagonist: 51; APJ antagonist: inactive; APJ agonist: inactive

What do the screens show for `O=C(CSc1nnc(CNc2ccc(F)cc2)o1)c1ccccc1`?
EBI2 block: inactive; CXCR6 block: inactive; CCR6 antagonist: inactive; APJ antagonist: inactive; APJ agonist: inactive

How did CCN1/C(=C/C=C/c2oc3ccc(-c4ccccc4)cc3[n+]2CC)Oc2ccc(-c3ccccc3)cc21 do in these assays?
EBI2 block: inactive; CXCR6 block: inactive; CCR6 antagonist: 59.8; APJ antagonist: inactive; APJ agonist: inactive

Results for CC(=O)c1c(N)[nH]c(-c2ccccc2)nc1=S ?
EBI2 block: inactive; CXCR6 block: inactive; CCR6 antagonist: 57; APJ antagonist: inactive; APJ agonist: inactive

How did CCN(CC)CCN(Cc1cc2cc3c(cc2[nH]c1=O)OCCO3)C(=S)NC do in these assays?
EBI2 block: inactive; CXCR6 block: inactive; CCR6 antagonist: inactive; APJ antagonist: inactive; APJ agonist: inactive

Results for Cc1ccc(C)c(N=Nc2nc3ccccc3n2C)c1 ?
EBI2 block: inactive; CXCR6 block: 28; CCR6 antagonist: inactive; APJ antagonist: inactive; APJ agonist: inactive

What do the screens show for `CCCc1c(C(=O)N/N=C/C=C/c2ccccc2)nnn1-c1nonc1N`?
EBI2 block: inactive; CXCR6 block: inactive

What do the screens show for `CCCCC(CC)CO` (stereo unspecified)?
EBI2 block: inactive; CXCR6 block: inactive; CCR6 antagonist: inactive; APJ antagonist: inactive; APJ agonist: inactive

Results for COc1ccc(-n2nc(C(=O)c3cccs3)cc(-c3nc4ccccc4[nH]3)c2=N)cc1 ?
EBI2 block: 53; CXCR6 block: inactive; CCR6 antagonist: inactive; APJ antagonist: inactive; APJ agonist: inactive
